# DNMT1 block: human DNMT1 methyltransferase inhibitors, primary screen, biochemical, molecular beacon, fluorescence, HinP1I cleavage, uHTS | inhibition (reported as % activation of signal), % at 10 µM | DNA (cytosine-5)-methyltransferase 1 (Homo sapiens), P26358 | 0.83% of 360,000 active; in the data active = inhibition above about 50%
# SUMO1 PPI mod: modulators of SUMO1 protein-protein interactions, primary screen, biochemical, uHTS | SUMO1 binding to a labelled peptide, TR-FRET, 1 h | inhibition, % at 20 µM | 0.33% of 360,000 active | AID 602429, 2012; in the data active = inhibition above about 37%
# Target sequence (P63165 whole entry, looked up): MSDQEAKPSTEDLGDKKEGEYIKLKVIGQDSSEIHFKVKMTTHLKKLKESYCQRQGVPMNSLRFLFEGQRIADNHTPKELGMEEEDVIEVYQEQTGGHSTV
# Scp1 inh: Scp-1 phosphatase inhibitors, primary screen, biochemical, colorimetric, uHTS; Recombinant Scp1, phosphopeptide, malachite green phosphate absorbance; AID 493091, 2011; Carboxy-terminal domain RNA polymerase II polypeptide A small phosphatase 1 (Homo …; 0.88% of 340,000 active; inhibition, % at 20 µM;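 active = inhibition above about 50% at 20 µM, limit read from the data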;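 note: plate controls were DMSO wells with enzyme for no effect and wells lacking enzyme for full effect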
# Target sequence (Q9GZU7 76-261 limits assumed): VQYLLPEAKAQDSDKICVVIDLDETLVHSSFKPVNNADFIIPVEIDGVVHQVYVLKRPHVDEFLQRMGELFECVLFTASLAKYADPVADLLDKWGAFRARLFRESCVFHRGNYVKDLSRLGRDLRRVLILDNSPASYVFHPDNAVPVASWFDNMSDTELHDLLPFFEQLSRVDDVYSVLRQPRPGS
#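 System: truncated SCP-1 phosphatase (76-261aa); medium: Tris acetate buffer pH 5.5 with MgCl2 and Tween-20; incubation: 45 min room-temperature reaction, 5 min colour, 30 min stabiliser; compound: single 20 µM dose, 1% DMSO; reagent: Phosphorylated 17-residue peptide substrate; read-out: % inhibition at 20 µM; technique: colorimetric free-phosphate detection, absorbance 630 nm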
# GRK2 aptamer HTS: compounds blocking aptamer binding on GRK2 – biochemical, human GRK2, bead flow cytometry, HTS, primary screen | inhibition of aptamer binding, % at 10 µM | Beta-adrenergic receptor kinase 1 (Homo sapiens), P25098 | AID 488847, 2010 | FAM-aptamer displacement from GRK2 | 0.59% of 330,000 active;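 active = inhibition of aptamer binding above 40%, roughly 3 SD of noise, on plates passing a quality check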;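 note: median bead fluorescence of bound FAM aptamer so fluorescent compounds give negative values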
# STEP block: STEP phosphatase inhibitors, primary screen, biochemical, fluorescence intensity, uHTS; Tyrosine-protein phosphatase non-receptor type 5 (Homo sapiens), P54829; AID 588621, 2011; 0.25% of 360,000 active; inhibition, % at 20 µM; recombinant STEP, OMFP fluorogenic substrate;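 active = inhibition at 20 µM, scaled per plate between control wells, above about 37%, limit read from the data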;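 note: 0% = DMSO with enzyme and substrate and 100% = substrate only without enzyme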
#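 System: STEP (striatal-enriched tyrosine phosphatase) enzyme, cell-free; medium: Bis-Tris pH 6.0 buffer with DTT, detergent; dosing: 20 µM, 1% DMSO; times: reaction 20 min, ambient temperature; detection: fluorescence, 480/540 nm; read-out basis: normalized % inhibition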
# LMPTP inh: LMPTP phosphatase inhibitors, primary screen, biochemical, fluorescence intensity, uHTS; Low molecular weight phosphotyrosine protein phosphatase (Homo sapiens), P24666; recombinant LMPTP-A, OMFP fluorogenic substrate; inhibition, % at 20 µM; 0.22% of 360,000 active;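 active = compounds that cut the enzyme signal by at least half of the control window in the single-dose screen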;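 note: plate controls were DMSO wells with enzyme plus substrate for no effect and substrate without enzyme for full effect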
# Target sequence (P24666 whole entry, looked up): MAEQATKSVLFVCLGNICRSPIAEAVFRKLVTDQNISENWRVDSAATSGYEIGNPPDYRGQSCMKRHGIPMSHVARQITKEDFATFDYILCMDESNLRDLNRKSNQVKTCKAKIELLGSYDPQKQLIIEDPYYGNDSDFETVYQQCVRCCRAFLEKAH
#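 Buffer or medium: Bis-Tris pH 6.0, DTT, detergent; Assay system: LMPTP-A enzyme; Quantity: 0.625 nM enzyme; Detection: endpoint fluorescence intensity; Times: 50 min dark incubation at room temperature; Controls: substrate-only low control, DMSO enzyme-plus-substrate high control; Doses: single 20 µM dose; Read-out: percent inhibition versus substrate-only and uninhibited controls; Reagent: 400 µM OMFP.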
# GRK2 inh confirm: GRK2 aptamer-displacing inhibitors, retest, confirmation, biochemical, cherry pick 1, bead flow cytometry; aptamer displacement, % at 10 µM; bead-bound GRK2, FAM-aptamer displacement; shares compounds with GRK2 aptamer HTS; 4% of 2,000 active;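 active = aptamer displacement above 40%, near three times the noise of non-fluorescent compounds, on plates passing quality checks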;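 note: negative values mostly reflect intrinsic compound fluorescence rather than true enhancement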
# Aptamer quench SP: aptamer fluorescence quenching in GRK2 counter-screen; shares compounds with GRK2 aptamer HTS; Carboxyfluorescein RNA aptamer on beads, flow cytometry quenching; stronger effect = lower value; fluorescence response (% of DMSO), % at 10 µM; 2,000 tested, under 10 active; AID 504580;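 active = compounds that quench the bead-bound fluorescent RNA probe, cutting fluorescence to under half of the solvent control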;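 note: counterscreen run without GRK2 so only probe quenching by compound is measured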
# GRK2 CP2: GRK2 aptamer-displacing inhibitors, hit retest, confirmation, biochemical, cherry pick 2, bead flow cytometry. 360 tested, under 10 active. bead-bound GRK2, FAM-aptamer displacement. shares compounds with GRK2 aptamer HTS. inhibition of aptamer binding, % at 10 µM;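 active = inhibition of aptamer binding above 40%, about triple the noise seen with nonglowing compounds, on plates passing quality control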;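 note: negative values mostly come from compounds that fluoresce themselves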
# FAM quench CP2: aptamer fluorescence quenching in GRK2 counter-screen | shares compounds with GRK2 aptamer HTS | carboxyfluorescein RNA aptamer beads, flow cytometry quenching; stronger effect = lower value | fluorescence response vs DMSO, % at 10 µM | 360 tested, under 10 active | AID 588494;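 active = response vs DMSO under 50%, meaning signal dropped by over half, treated as fluorescence quencher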;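 note: labelled aptamer on streptavidin beads without GRK2 as a quench counter-screen; 100% = bead fluorescence of DMSO wells and lower means quenching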
# * hit, by the source's call; nt = no result given. Rows were chosen to be rich in hits. Some 2.1% of all compounds tested hit in one or more screens of this group.
SMILES,DNMT1 block,SUMO1 PPI mod,Scp1 inh,GRK2 aptamer HTS,STEP block,LMPTP inh,GRK2 inh confirm,Aptamer quench SP,others
COc1cc2c(cc1OC)C(C)N(C(=O)c1cccs1)CC2 (stereo not given),-1,4,-5,81*,-2,-2,-4,102,
COc1ccc(-c2nc3c(C)cc(Br)cn3c2Cc2cccc(Cl)c2)cc1OC,-13,1,nt,nt,1,6,nt,nt,
O=Cc1nc(-c2ccccc2Cl)n2ccccc12,1,-17,-5,45*,-1,-1,-5,97,
COC(=O)c1noc(C)c1-c1ccnn1C(=O)c1ccc(C)cc1,-1,2,-12,97*,1,0,0,46*,
CN(C)CCCN(C(=O)c1ccc(S(=O)(=O)N2CCCCC2)cc1)c1nc2cc3c(cc2s1)OCO3,-2,-3,2,15,2,-3,-14,101,
O=C(NCCC1=CCCCC1)C(=O)NCc1ccccc1,4,2,-6,4,-4,-1,nt,nt,
CSc1nc2sc3c(c2c(=O)n1C)CCC3,-6,7,-5,1,-5,-2,nt,nt,GRK2 CP2=-69;FAM quench CP2=98
CCc1ccc(N(CC)C(=O)c2cn(C)c(=O)c3ccccc23)cc1,-2,9,-12,29,-1,-1,0,102,
CC(=O)OCC1=C(C(=O)O)N2C(=O)C(NC(=O)Cn3nc(C(F)F)c(Cl)c3C)C2SC1 (stereo not given),19,17,38,2,5,0,3,101,
O=C1NC(=S)N/C1=C/c1cccc([N+](=O)[O-])c1,5,-26,-6,4,-4,1,nt,nt,
O=C(O)c1ccc(-c2cccc([N+](=O)[O-])c2)o1,0,-18,-9,3,-3,-3,nt,nt,
CC(NC(=O)Cc1cccc(C(F)(F)F)c1)c1ccc(F)cc1 (stereo not given),6,-6,-12,0,-5,0,nt,nt,
CCN(CCCNC(=O)Cn1ncc2c(=O)oc3ccccc3c21)c1cccc(C)c1,-3,-6,-5,74*,4,0,1,96,
CC(C)c1nc2sc3c(=O)[nH]cnc3c2c2c1CCC2,-4,29,0,4,-2,-1,nt,nt,
O=C(NNC(=S)Nc1ccccc1C(F)(F)F)c1ccc(Br)o1,-3,-2,-14,42*,-1,0,2,101,
CNc1ccccc1C(=O)OCC(=O)N1CCc2ccccc2C1,1,1,nt,nt,-2,-2,nt,nt,
Cc1ccc(CNC(=O)CN2C(=O)NC(C)(c3cccc(Br)c3)C2=O)cc1 (stereo not given),0,0,-7,56*,0,0,1,97,
Cc1ccc(OCC(=O)N[C@@H](C)c2nnc3ccccn23)cc1C,2,4,-5,1,-2,-1,nt,nt,

# From PubChem
